SMILES strings stand for the structures.

For series [1], the system named is MCF7. Briefly: Cytostatic activity against human MCF7 cells compound incubated for 6 hrs followed by compound wash out measured after 72 hrs by MTT assay. The series is classed as functional, cell-based. An outline of the steps:
(§1)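 Cells plated at 5×10^3 per well and grown 24 h. Exposed 6 h to compound in serum-free RPMI-1640 (2.6×10^-4–10^2 µM, six parallels per concentration), washed twice, then cultured 72 h in serum-containing medium. MTT added at 367 µg/mL final for 3.5 h; crystals dissolved in DMSO; OD540 minus OD620 read. Cytostasis% = [1−(OD_treated/OD_control)]×100; IC50 taken from a sigmoidal fit. Three independent experiments, averaged.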
A general note: Formazan colour is commonly taken as a measure of viable cells.

For series [2], the target named is T1, Gonadotropin-releasing hormone receptor (Homo sapiens, UniProt P30968).
T1 sequence (P30968 whole entry): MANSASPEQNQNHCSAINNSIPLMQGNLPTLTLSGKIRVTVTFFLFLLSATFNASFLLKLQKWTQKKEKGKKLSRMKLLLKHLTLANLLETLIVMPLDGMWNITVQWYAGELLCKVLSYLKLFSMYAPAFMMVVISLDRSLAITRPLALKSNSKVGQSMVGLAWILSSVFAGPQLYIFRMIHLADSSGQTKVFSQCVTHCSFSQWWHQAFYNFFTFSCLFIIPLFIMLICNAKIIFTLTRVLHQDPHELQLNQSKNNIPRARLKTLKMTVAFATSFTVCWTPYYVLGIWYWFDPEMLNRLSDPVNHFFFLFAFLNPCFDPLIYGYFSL
Kind of series: Displacement of [125I][D-Trp6]GnRH1 from GnRH receptor expressed in human prostate cancer membrane by gamma counting. The series is classed as cell membranes, Prostate gland. An outline of the steps:
(§2)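 Membranes came from autopsy anterior pituitary or a surgical prostate cancer specimen, homogenized in 50 mM Tris-HCl pH 7.4 with protease inhibitors and ultracentrifuged. 50–160 µg protein was incubated with 60-80,000 cpm [125I][D-Trp6]GnRH-I and competitor (10^-12–10^-6 M). Bound ligand was pelleted through ice-cold 1.5% BSA buffer and gamma-counted. IC50 (50% inhibition of specific binding) came from curve fitting; mean ± SE of 2–3 experiments, duplicate or triplicate.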
(In general: In a radioligand displacement assay an active substance lowers the binding of a labelled ligand.)

Series [3] relates to MCF7. Kind of series: Cellular uptake in human MCF7 cells after 6 hrs by flow cytometer. The series is classed as ADME, cell-based. The conditions noted are these: mcf7, 6 h. An outline of the steps: (§3)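 Cells plated at 1 x 10^5 per well, grown 24 h at 37°C, then exposed to conjugate in serum-free medium (0.16–100 µM) for 6 h at 37°C. Cells detached with trypsin/EDTA, resuspended in FCS-free medium and analysed by flow cytometry. Read-out is the percentage of daunorubicin-positive living cells. Duplicate samples at each concentration; each experiment repeated twice.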

Series [4] concerns the target T1, Gonadotropin-releasing hormone receptor. Briefly: Displacement of [125I][D-Trp6]GnRH1 from GnRH receptor expressed in human pituitary membrane by gamma counting. The series is classed as cell membranes. An outline of the steps:
as §2

Series [5] has as its system HT-29. Briefly: Cellular uptake in human HT-29 cells after 6 hrs by flow cytometer. The class given is ADME, cell-based. Particulars: ht-29, 6 h; call rule not given here. In a few lines:
as §3
In general terms: Flow cytometry measures light scatter and fluorescence of single cells or particles in a stream.

The subject of series [6] is HT-29. Kind of series: Cytostatic activity against human HT-29 cells compound incubated for 6 hrs followed by compound wash out measured after 72 hrs by MTT assay. The series is classed as functional, cell-based. In a few lines:
as §1

The test system of series [7] is Serum. Kind of series: Metabolic stability […] assessed as alpha-chymotrypsin-mediated compound degradation after 24 hrs by LC-MS analysis. The class given is ADME, cell-free. In a few lines:
(§4)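 Digestion with α-chymotrypsin at an enzyme:substrate ratio of 1:50 (w/w) in 100 mM Tris-HCl/10 mM CaCl₂, pH 7.8, at 25°C. Aliquots taken at 5 min and 1, 2, 4, 6, 8 and 24 h, quenched with acetic acid, and analysed by LC-MS for intact conjugate and cleavage fragments.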

Series [8] can be described thus: Drug metabolism in rat liver lysosomal homogenate after 2 hrs by LC-MS analysis. The class given is ADME, tissue-based. Particulars: tissue homogenate. In a few lines: (§5)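 Conjugate at 0.1 µg/µL in 0.2 M NaOAc pH 5.0, mixed 1:1 (w/w) with rat liver lysosomal homogenate (protein 17.4 µg/µL by BCA). Incubated at 37°C; aliquots taken at 5 min and 1, 2, 4, 6, 8 and 24 h. Fragments identified by ESI ion-trap LC-MS on a C18 column with a formic acid/acetonitrile gradient, positive mode, m/z 100–2500.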

Series [9] is described as follows: Drug metabolism in rat liver lysosomal homogenate after 24 hrs by LC-MS analysis. The series is classed as ADME, tissue-based. Particulars: tissue homogenate. In a few lines: as §5
The nature of series [10]: Metabolic stability […] assessed as alpha-chymotrypsin-mediated compound degradation after 6 hrs by LC-MS analysis. The class given is ADME, cell-free. Particulars: read-out: Drug degradation. An outline of the steps:
as §4

Series [11] can be described thus: Chemical stability of the compound in serum-free DMEM cell culture media after 6 hrs by RP-HPLC analysis. The class given is physicochemical. An outline of the steps: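 Conjugate dissolved in water (20% of final volume), then diluted with serum-free DMEM to a final 0.5 mg/mL. Incubated at 37°C for 6 h with hourly sampling. Monitored by analytical RP-HPLC on a C18 or CN column, gradient of 0.1% TFA water/MeCN, detection at 220 nm.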

Series [12] is described as follows: Metabolic stability […] assessed as alpha-chymotrypsin-mediated compound degradation after 8 hrs by LC-MS analysis. The series is classed as ADME, cell-free. The conditions noted are these: read-out: Drug degradation. An outline of the steps: as §4
Series [13] deals with MCF7. Kind of series: Cellular uptake in human MCF7 cells at 4 uM after 6 hrs by flow cytometer. The series is classed as ADME, cell-based. Particulars: mcf7, 6 h. In a few lines: as §3
Series [14] in a line: Octanol-water partition coefficient, log P of the compound by shake flask method. The series is classed as physicochemical. In a few lines:
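Shake-flask octanol/water partitioning with RP-HPLC quantitation. P calculated as the ratio of octanol to water HPLC peak areas, then converted to logP.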

Consider `COc1cccc2c1C(=O)c1c(O)c3c(c(O)c1C2=O)C[C@@](O)(/C(C)=N/OCC(=O)NCCCC[C@@H](NC(=O)[C@H](Cc1ccc(O)cc1)NC(=O)[C@H](CO)NC(=O)[C@H](Cc1c[nH]c2ccccc12)NC(=O)[C@H](Cc1cnc[nH]1)NC(=O)[C@@H]1CCC(=O)N1)C(=O)N[C@@H](CC(C)C)C(=O)N[C@@H](CCCNC(=N)N)C(=O)N1CCC[C@H]1C(=O)NCC(N)=O)C[C@@H]3O[C@H]1C[C@H](N)[C@H](O)[C@H](C)O1`, for which the IC50 is 4.1 µM in series [1], 0.0165 µM in series [2], 0.00162 µM in series [4] and 20.2 µM in series [6]. The Drug uptake result in series [3] and in [5] was “Dose-dependent effect” in each case.

`CCC(=O)NCCCC[C@H](NC(=O)[C@H](Cc1c[nH]c2ccccc12)NC(=O)[C@H](Cc1cnc[nH]1)NC(=O)[C@@H]1CCC(=O)N1)C(=O)N[C@@H](Cc1cnc[nH]1)C(=O)N[C@@H](CC(=O)O)C(=O)N[C@@H](Cc1c[nH]c2ccccc12)C(=O)N[C@@H](CCCCNC(=O)CO/N=C(\C)[C@]1(O)Cc2c(O)c3c(c(O)c2[C@@H](O[C@H]2C[C@H](N)[C@H](O)[C@H](C)O2)C1)C(=O)c1c(OC)cccc1C3=O)C(=O)N1CCC[C@H]1C(=O)NCC(N)=O`: the results for the IC50 in series [1] and in series [6] were 3.6 µM and 17.2 µM, respectively. Besides, the Stability entry in [7] is recorded as “Unstable”; in series [11], “Stable”. Further, the Drug metabolism result in series [8] and in series [9] was “Active” throughout. For the same molecule, the Drug uptake result in [3] and in [5] was “Dose-dependent effect” each time. Moreover, the metabolised at 6 h in series [10] came to 45%.

As for `C/C=C/C(=O)NCCCC[C@H](NC(=O)[C@H](Cc1c[nH]c2ccccc12)NC(=O)[C@H](Cc1cnc[nH]1)NC(=O)[C@@H]1CCC(=O)N1)C(=O)N[C@@H](Cc1cnc[nH]1)C(=O)N[C@@H](CC(=O)O)C(=O)N[C@@H](Cc1c[nH]c2ccccc12)C(=O)N[C@@H](CCCCNC(=O)CO/N=C(\C)[C@]1(O)Cc2c(O)c3c(c(O)c2[C@@H](O[C@H]2C[C@H](N)[C@H](O)[C@H](C)O2)C1)C(=O)c1c(OC)cccc1C3=O)C(=O)N1CCC[C@H]1C(=O)NCC(N)=O`, the IC50 in series [1] turned out to be 1.6 µM; in series [6] it was 13.6 µM. For the same molecule, the Stability entry in series [7] is reported as “Unstable”; in series [11], “Stable”. The Drug metabolism entry in series [8] and in series [9] was “Active” throughout. Further, the Drug uptake entry in series [3] and in series [5] was “Dose-dependent effect” each time. In addition, the metabolised at 6 h in series [10] worked out at 50%.

Regarding `COc1cccc2c1C(=O)c1c(O)c3c(c(O)c1C2=O)C[C@@](O)(/C(C)=N/OCC(=O)NCCCC[C@H](NC(=O)[C@H](Cc1c[nH]c2ccccc12)NC(=O)[C@H](CC(=O)O)NC(=O)[C@H](Cc1cnc[nH]1)NC(=O)[C@H](CCCCNC(=O)CC(C)C)NC(=O)[C@H](Cc1c[nH]c2ccccc12)NC(=O)[C@H](Cc1cnc[nH]1)NC(=O)[C@@H]1CCC(=O)N1)C(=O)N1CCC[C@H]1C(=O)NCC(N)=O)C[C@@H]3O[C@H]1C[C@H](N)[C@H](O)[C@H](C)O1`, in [12], the metabolised at 8 h worked out at 50%. Besides, the IC50 was 2.5 µM in [1] and 16.4 µM in [6]. Moreover, the Stability result was “Unstable” in [7] and “Stable” in series [11]. Moreover, the Drug metabolism entry in series [8] and in series [9] was “Active” each time. The Drug uptake entry in series [3] and in series [5] was “Dose-dependent effect” throughout. In [10], the metabolised at 6 h was 34%.

For the molecule `CCCCCC(=O)NCCCC[C@H](NC(=O)[C@H](Cc1c[nH]c2ccccc12)NC(=O)[C@H](Cc1cnc[nH]1)NC(=O)[C@@H]1CCC(=O)N1)C(=O)N[C@@H](Cc1cnc[nH]1)C(=O)N[C@@H](CC(=O)O)C(=O)N[C@@H](Cc1c[nH]c2ccccc12)C(=O)N[C@@H](CCCCNC(=O)CO/N=C(\C)[C@]1(O)Cc2c(O)c3c(c(O)c2[C@@H](O[C@H]2C[C@H](N)[C@H](O)[C@H](C)O2)C1)C(=O)c1c(OC)cccc1C3=O)C(=O)N1CCC[C@H]1C(=O)NCC(N)=O`, the half-inhibitory concentration (IC50) stood at 1.5 µM in series [1] and 20.1 µM in series [6]. The Drug degradation in [7] came to 90%. For the same molecule, the Drug metabolism result in series [8] and in [9] was “Active” in each case. For the same molecule, the Drug uptake result in series [3] and in series [5] was “Dose-dependent effect” in each case. In [10], the metabolised at 6 h was 30%. Besides, in series [11], the Stability entry was “Stable”.

Take `CCCCCCCCCCCCCC(=O)NCCCC[C@H](NC(=O)[C@H](Cc1c[nH]c2ccccc12)NC(=O)[C@H](Cc1cnc[nH]1)NC(=O)[C@@H]1CCC(=O)N1)C(=O)N[C@@H](Cc1cnc[nH]1)C(=O)N[C@@H](CC(=O)O)C(=O)N[C@@H](Cc1c[nH]c2ccccc12)C(=O)N[C@@H](CCCCNC(=O)CO/N=C(\C)[C@]1(O)Cc2c(O)c3c(c(O)c2[C@@H](O[C@H]2C[C@H](N)[C@H](O)[C@H](C)O2)C1)C(=O)c1c(OC)cccc1C3=O)C(=O)N1CCC[C@H]1C(=O)NCC(N)=O`: the Drug uptake in [13] was 41.3%; in series [3] it was “Dose-dependent effect”; in series [5], “Dose-dependent effect”. Besides, the IC50 in series [1] was 6.8 µM; in series [6], 37.4 µM. The Drug metabolism entry in series [8] and in series [9] was “Active” throughout. Further, the Stability result in series [11] is “Stable”. In [14], this molecule showed a logP of -0.596.

As to `COc1cccc2c1C(=O)c1c(O)c3c(c(O)c1C2=O)C[C@@](O)(/C(C)=N/OCC(=O)NCCCC[C@H](NC(=O)[C@H](Cc1c[nH]c2ccccc12)NC(=O)[C@H](CC(=O)O)NC(=O)[C@H](Cc1cnc[nH]1)NC(=O)[C@H](CCCCN)NC(=O)[C@H](Cc1c[nH]c2ccccc12)NC(=O)[C@H](Cc1cnc[nH]1)NC(=O)[C@@H]1CCC(=O)N1)C(=O)N1CCC[C@H]1C(=O)NCC(N)=O)C[C@@H]3O[C@H]1C[C@H](N)[C@H](O)[C@H](C)O1`, the values for the 50% inhibitory concentration (IC50) in series [1] and in series [6] were 2.6 µM and 8.1 µM, respectively. The Drug uptake result in series [3] and in series [5] was “Dose-dependent effect” in each case.

A word on the IC50: it is the concentration at which inhibition is half-maximal. What is called logP is a log measure of how a compound divides between an organic and an aqueous phase. High values mean a more lipophilic compound, low ones a more hydrophilic compound.

The record behind these values is ChEMBL document CHEMBL2086240, “Enhanced cellular uptake and in vitro antitumor activity of short-chain fatty acid acylated daunorubicin-GnRH-III bioconjugates” (Eur J Med Chem, 2012).
